The text below walks through data of ChEMBL document CHEMBL1944531, “In silico assay for assessing phospholipidosis potential of small druglike molecules: training, validation, and refinement using several data sets” (J Med Chem, 2012).

Holding throughout (parameters): species or system Bos taurus, Cornea
What all share (details): cattle, corneal fibroblast

Data set [1] in a line: Induction of phospholipidosis in bovine corneal fibroblasts assessed as lamellar inclusion bodies after 72 hrs by light microscopy.
The nature of data set [2]: Induction of phospholipidosis in bovine corneal fibroblasts assessed as lamellar inclusion bodies at 2.5 to 20 uM after 72 hrs by light microscopy. The method in brief:
(§1)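 Primary bovine corneal fibroblasts from collagenase-treated explants, passage 2–8, grown in DMEM/10% FCS/L-glutamine/antibiotics at 37 °C, 5% CO2. Confluent cells exposed 72 h to compound at 2.5, 5.0, 7.5, 10.0, 12.5, 15.0 or 20 μM (DMSO 1% where used). Controls: medium, 1% DMSO, imipramine 10 μM, in duplicate. Cells were fixed in 1% glutaraldehyde, stained overnight with 1% tannic acid, and black intracytoplasmic inclusions scored qualitatively by light microscopy.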

A short description of data set [3]: Induction of phospholipidosis in bovine corneal fibroblasts assessed as lamellar inclusion bodies at 20 uM after 72 hrs by light microscopy. The method in brief:
as §1

Data set [4] is described as follows: Induction of phospholipidosis in bovine corneal fibroblasts assessed as lamellar inclusion bodies at 7.5 uM after 72 hrs by light microscopy. In outline: as §1

For the compound `Cc1cc(-c2cc(-c3ccccc3C)c(C(=O)NCc3cc(C(F)(F)F)cc(C(F)(F)F)c3)cn2)ccn1`, the Activity result in data set [1] was “Non-toxic”.

For `CN1CCN([C@@H]2CCN(C(=O)c3cc(C(F)(F)F)cc(C(F)(F)F)c3)C[C@@H]2c2ccccc2)CC1`, in data set [1], the Activity entry was “Toxic”. As to `COc1cc(-c2nc(N)c(CN)c(-c3ccc(Cl)cc3Cl)n2)cc(OC)c1OC`, the Activity entry in data set [1] is reported as “Toxic”. As for `CCCC(CCC)C(=O)O` [VALPROIC ACID], in data set [1], the Activity entry was “Non-toxic”.

With `COc1ccc(C2CCOCC2)c2sc(NC(=O)N(C)C3CCN(C)CC3)nc12`, the Activity result in data set [1] is given as “Toxic”. The same measure, in the same setting: the same measure for `Cc1cccc(CN2CCN(C(c3ccccc3)c3ccc(Cl)cc3)CC2)c1` (centres undefined) [MECLIZINE]: “Toxic”; for `CN(C)CCCN1c2ccccc2CCc2ccc(Cl)cc21` [CLOMIPRAMINE]: “Toxic”; for `O=C(c1cc(C(F)(F)F)cc(C(F)(F)F)c1)N1CC[C@@H](N2CCOCC2)[C@@H](c2ccc(Cl)cc2)C1`: “Toxic”. Same read-out and setting: the same measure for `O=C(CCCN1CCC(O)(c2ccc(Cl)cc2)CC1)c1ccc(F)cc1` [HALOPERIDOL]: “Toxic”; for `CN(C)CCCN1c2ccccc2Sc2ccc(Cl)cc21` [CHLORPROMAZINE]: “Toxic”. The same measure, in the same setting: next, `CCCC[C@@H]1CC(=O)[C@]2(O)O[C@@H]3[C@@H](NC)[C@@H](O)[C@@H](NC)[C@H](O)[C@H]3O[C@@H]2O1` [TROSPECTOMYCIN]: “Non-toxic”; `CS(=O)(=O)O.Cc1cc(-c2cnccn2)nn1CCC(C)(C)NCC(=O)N1CCC[C@H]1C#N`: “Non-toxic”.

Consider `[H]/N=C(/N)N[C@H]1[C@H](O)[C@@H](O)[C@H](O[C@@H]2O[C@@H](C)[C@](O)(C=O)[C@H]2O[C@@H]2O[C@@H](CO)[C@H](O)[C@@H](O)[C@@H]2NC)[C@@H](N/C(N)=N\[H])[C@@H]1O` [STREPTOMYCIN], for which, in data set [1], the Activity result is “Non-toxic”.

For `CN(C)CCCN1c2ccccc2CCc2ccccc21` [IMIPRAMINE], in data set [1], the Activity result is “Toxic”. With `CCN(CCO)CCCCOc1ccc2c(-c3ccc(Br)cc3)nsc2c1`, in data set [1], the Activity entry is “Toxic”. `C[C@@H]1CNC[C@H]2Cc3ccc(Cl)nc3N21`: the Activity result in data set [2] is recorded as “Toxic”; in data set [1], “Non-toxic”. On to `NCC[C@H](O)C(=O)N[C@@H]1C[C@H](N)[C@@H](O[C@H]2O[C@H](CN)[C@@H](O)[C@H](O)[C@H]2O)[C@H](O)[C@H]1O[C@H]1O[C@H](CO)[C@@H](O)[C@H](N)[C@H]1O` [AMIKACIN], for which, in data set [1], the Activity entry is listed as “Non-toxic”. As for GENTAMICIN, the Activity result in data set [1] is “Non-toxic”. In the case of `OCCOCCN1CCN(C(c2ccccc2)c2ccc(Cl)cc2)CC1` (centres undefined) [HYDROXYZINE], the Activity entry in data set [1] is given as “Toxic”. For `CCC1(c2ccccc2)C(=O)NC(=O)NC1=O` [PHENOBARBITAL], the Activity result in data set [1] was “Non-toxic”. `CN(C)CCCN1c2ccccc2Sc2ccccc21` [PROMAZINE]: the Activity entry in data set [1] is recorded as “Toxic”.

For the compound `CCO[C@@H](C)c1ccc2c(n1)N1[C@@H](CNC[C@H]1C)C2.Cl`, the Activity result in data set [1] is “Non-toxic”; in data set [3], “Toxic”. For `CCCCc1oc2ccccc2c1C(=O)c1cc(I)c(OCCN(CC)CC)c(I)c1` [AMIODARONE], the Activity entry in data set [1] is recorded as “Toxic”.

Take `CN1CCN(C(c2ccccc2)c2ccccc2)CC1` [CYCLIZINE]: the Activity entry in data set [1] was “Toxic”. As for `CS(=O)(=O)O.C[C@H](NCc1ccc(OCc2cccc(F)c2)cc1)C(N)=O` [SAFINAMIDE MESYLATE], the Activity result in data set [1] is given as “Toxic”. The same measure, in the same setting: the same measure for `CC(C)(CCn1cnc(-c2cccnc2)c1)NCC(=O)N1CCC[C@H]1C#N.CS(=O)(=O)O`: “Non-toxic”.

On to `CN(C)CCCC1(c2ccc(F)cc2)OCc2cc(C#N)ccc21` (centres undefined) [CITALOPRAM], for which the Activity result in data set [1] is on record as “Toxic”. As to `NCc1c(N)nc(-c2ccccc2)nc1-c1ccc(Cl)cc1Cl`, the Activity result in data set [1] was “Toxic”.

For the compound `CC/C(=C(\c1ccccc1)c1ccc(OCCN(C)C)cc1)c1ccccc1` [TAMOXIFEN], in data set [1], the Activity entry is “Toxic”. In the case of `CNCCCC12CCC(c3ccccc31)c1ccccc12` [MAPROTILINE], in data set [1], the Activity result is listed as “Toxic”. For the compound `CC(=O)Nc1ccc(N2CCN(CCCN(C)C)CC2)cc1` [PIPERAMIDE], the Activity entry in data set [1] is reported as “Toxic”.

Regarding `CC(C)COc1ccc(S(C)(=O)=O)cc1C(=O)N1Cc2cnc(C(F)(F)F)cc2C1`, the Activity result in data set [1] was “Non-toxic”. On to `Cc1cc(C#Cc2cn(-c3ccc(F)cc3)c(C)n2)ccn1`, for which, in data set [1], the Activity entry is reported as “Non-toxic”. Still for that read-out and setting: the same measure for `CC(C)CC(N(C)C)C1(c2ccc(Cl)cc2)CCC1.Cl` (centres undefined): “Toxic”; for `CN1C(=O)CN=C(c2ccccc2)c2cc(Cl)ccc21` [DIAZEPAM]: “Non-toxic”; for `CN1CCN(C(c2ccccc2)c2ccc(Cl)cc2)CC1` (centres undefined) [CHLORCYCLIZINE]: “Toxic”. Turning to `COc1cc(F)c(C(OC)C(=O)NCc2ccc(C(=N)N)cc2)c(F)c1.Cl` (centres undefined), in data set [1], the Activity result is “Non-toxic”. With `CCN(CC)CCCC(C)Nc1ccnc2cc(Cl)ccc12` (centres undefined) [CHLOROQUINE], in data set [1], the Activity result was “Toxic”. On the same count and under the same terms, the same measure for `C1CCC(C(CC2CCCCN2)C2CCCCC2)CC1` (centres undefined) [PERHEXILINE]: “Toxic”. Turning to `COc1cc2c(cc1OC)[C@@H]1C[C@H](N)[C@@H](N3C[C@@H](C)CC3=O)CN1CC2`, the Activity result in data set [1] is on record as “Non-toxic”. As to `CC[C@H]1OC(=O)[C@H](C)[C@@H](O[C@H]2C[C@@](C)(OC)[C@@H](O)[C@H](C)O2)[C@H](C)[C@@H](O[C@@H]2O[C@H](C)C[C@H](N(C)C)[C@H]2O)[C@](C)(O)C[C@@H](C)C(=O)[C@H](C)[C@@H](O)[C@]1(C)O` [ERYTHROMYCIN], the Activity result in data set [1] is “Non-toxic”. Consider `CCN(CC)CCOc1ccc2c(c1)C(=O)c1cc(OCCN(CC)CC)ccc1-2` [TILORONE], for which the Activity entry in data set [1] is on record as “Toxic”.

For `CC(C)NCC(O)COc1cccc2ccccc12` (centres undefined) [PROPRANOLOL], the Activity entry in data set [1] was “Toxic”. As to `CN(CC[C@H]1CC[C@H](CN2CCCCC2)CC1)C(=O)Oc1ccc(C(F)(F)F)cc1`, the Activity result in data set [1] was “Toxic”. The same measure, in the same setting: next, `CN1CCN(C2=Nc3cc(Cl)ccc3Nc3ccccc32)CC1` [CLOZAPINE]: “Toxic”.

Regarding `C[C@H](C(N)=O)N1CCc2cc(OCc3cccc(F)c3)ccc2C1`, the Activity result in data set [1] is given as “Toxic”. Consider `O=C(N[C@H](CO)[C@H](O)c1ccc([N+](=O)[O-])cc1)C(Cl)Cl` [CHLORAMPHENICOL], for which the Activity entry in data set [1] is “Non-toxic”. Regarding `Cc1ccc2c(n1)N1[C@@H](CNC[C@H]1C)C2`, the Activity result in data set [1] is recorded as “Non-toxic”. Regarding `CC(OCC1CC1)c1ccc2c(n1)N1[C@@H](CNC[C@H]1C)C2` (some centres undefined), the Activity result in data set [4] and in data set [1] was “Toxic” in each case.

As to `Cc1c(Cl)ccc2c1N1[C@H](CNC[C@H]1C)C2`, the Activity result in data set [1] and in data set [3] was “Toxic” in each case. For the compound `CC(C)(N)Cc1ccc(Cl)cc1` [CHLORPHENTERMINE], the Activity result in data set [1] is “Toxic”. As for `CN(C(=O)C(C)(C)c1cc(C(F)(F)F)cc(C(F)(F)F)c1)c1cnc(NCCO)cc1-c1ccccc1Cl`, in data set [1], the Activity result was “Non-toxic”.

Regarding `COc1ccc(S(=O)(=O)N(c2ccc(F)cc2)C2CCN([C@@H]3COCC[C@@]3(O)c3ccccc3)CC2)cc1`, in data set [1], the Activity result is reported as “Non-toxic”. In the case of `CCN(CC)CCCC(C)Nc1c2ccc(Cl)cc2nc2ccc(OC)cc12` (centres undefined) [QUINACRINE], the Activity result in data set [1] was “Toxic”. On the same count and under the same terms, next, `CN(C)CCCn1c2c(c3ccccc31)CCCCCC2` [IPRINDOLE]: “Toxic”.
